The source made the active and inactive calls. No cut-off for these calls is given here.
Columns and labels:
SK-OV-3 [1] = assay: Cytotoxicity against human SKOV3 cells assessed as reduction in cell viability after 48 hrs by MTT assay; assay type: functional, cell-based; conditions: SK-OV-3, 48 h
Summary of the method: (§1)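 MTT viability assay. Stocks in DMSO were diluted into culture medium to final 1, 5, 10, 50 and 100 µg/mL, with DMSO below 1%. A549, MCF-7, SKOV3 and normal mouse fibroblast L929 were used, with etoposide as reference. Values are means of three experiments. L929 was also tested up to 200 µg/mL alongside cisplatin 50 µg/mL.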

MCF7 [2] = assay: Cytotoxicity against human MCF7 cells assessed as reduction in cell viability after 48 hrs by MTT assay; assay type: functional, cell-based; conditions: MCF7, 48 h; summary of the method: as §1
A549 [3] = assay: Cytotoxicity against human A549 cells assessed as reduction in cell viability after 48 hrs by MTT assay; assay type: functional, cell-based; conditions: A549, 48 h; summary of the method: as §1
MCF7 [4] = assay: Cell cycle arrest in human MCF7 cells assessed as accumulation at sub-G1 phase at 12 ug/ml after 48 hrs by RNase A/propidium iodide staining based FACScalibur flow cytometry (reference value: 0.66 %); assay type: functional
Summary of the method: (§2)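 MCF-7 seeded at 25×10^4 cells/well, treated 24 h later with 12 µg/mL for 48 h; untreated control. Cells washed in cold PBS, fixed in 70% ethanol ≥3 h, RNase A 1 h at room temperature, then propidium iodide. Phase distribution (sub-G1, G1, S, G2/M) read by flow cytometry.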

MCF7 [5] = assay: Cell cycle arrest in human MCF7 cells assessed as accumulation at S phase at 12 ug/ml after 48 hrs by RNase A/propidium iodide staining based FACScalibur flow cytometry (reference value: 38.2 %); assay type: functional; summary of the method: as §2
MCF7 [6] = assay: Cell cycle arrest in human MCF7 cells assessed as accumulation at G1 phase at 12 ug/ml after 48 hrs by RNase A/propidium iodide staining based FACScalibur flow cytometry (reference value: 44.45 %); assay type: functional; summary of the method: as §2
Ovis aries [7] = species on record: Ovis aries; assay: (§3) Inhibition of sheep brain tubulin polymerization incubated for 15 mins in presence of GTP by turbidimetric method
Summary of the method: (§4)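 Tubulin purified from sheep brain by three polymerization/depolymerization cycles. It was preincubated 15 min on ice with 0.5, 2, 10 or 20 µg/mL, then polymerization started with 1 mM GTP at 37 °C and followed by turbidity at 350 nm. IC50 was taken from area under the curve, with untreated control set as 100% polymerization. Colchicine served as reference.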

[8] = as §3; parameters: species or system Ovis aries; summary of the method: as §4
Ovis aries [9] = species on record: Ovis aries; assay: Inhibition of colchicine binding to sheep brain tubulin assessed as decrease in fluorescence of colchicine-tubulin complex at 1 to 5 uM by fluorescence based assay
Summary of the method: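 Purified tubulin (0.25 µM) incubated 1 h at 37 °C with colchicine 0.1, 0.25, 0.5 or 1 µM, then test compound at final 1 or 5 µM. Fluorescence read at ex 360/em 430 nm, corrected for compound background, expressed as F/F0; n=3.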

SK-OV-3 [10] = assay: Induction of apoptosis in human SKOV3 cells assessed as necrotic cells at 2 ug/ml after 48 hrs by AnnexinV-FITC/propidium iodide staining based FACScan flow cytometry analysis relative to control; assay type: functional
Summary of the method: (§5)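 SKOV3 seeded at 1×10^6 cells/well for 24 h, then given fresh medium containing 2 or 4 µg/mL for 48 h. Cells harvested by trypsinization, PBS-washed, stained with Annexin-V-FITC 15 min at room temperature, then PI 10 min. Flow cytometry with 488 nm excitation; quadrants were necrotic, late apoptotic, viable and early apoptotic.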

MCF7 [11] = assay: Cell cycle arrest in human MCF7 cells assessed as accumulation at G2/M phase at 12 ug/ml after 48 hrs by RNase A/propidium iodide staining based FACScalibur flow cytometry (reference value: 16.69 %); assay type: functional; summary of the method: as §2
SK-OV-3 [12] = assay: Induction of apoptosis in human SKOV3 cells assessed as early apoptotic cells at 4 ug/ml after 48 hrs by AnnexinV-FITC/propidium iodide staining based FACScan flow cytometry analysis relative to control; assay type: functional; summary of the method: as §5
SK-OV-3 [13] = assay: Induction of apoptosis in human SKOV3 cells assessed as late apoptotic cells at 2 ug/ml after 48 hrs by AnnexinV-FITC/propidium iodide staining based FACScan flow cytometry analysis relative to control; assay type: functional; summary of the method: as §5
SK-OV-3 [14] = assay: Induction of apoptosis in human SKOV3 cells assessed as viable cells at 2 ug/ml after 48 hrs by AnnexinV-FITC/propidium iodide staining based FACScan flow cytometry analysis relative to control; assay type: functional; conditions: SK-OV-3, 48 h, read-out: Activity; summary of the method: as §5
SK-OV-3 [15] = assay: Induction of apoptosis in human SKOV3 cells assessed as necrotic cells at 4 ug/ml after 48 hrs by AnnexinV-FITC/propidium iodide staining based FACScan flow cytometry analysis relative to control; assay type: functional; summary of the method: as §5
[16] = Hemolytic activity in human erythrocytes at 10 ug/ml after 1 hr relative to control; assay type: ADME, cell-based, Erythrocyte; conditions: read-out: Activity
Summary of the method: (§6)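 Human erythrocytes; DMSO stock added 1:20 to diluted cells to give final 1, 5 and 10 µg/mL. DMSO served as negative control and Triton X-100 (2% v/v) as positive (100%) control. Percent hemolysis measured in three repeats, mean ± SD.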

SK-OV-3 [17] = assay: Induction of apoptosis in human SKOV3 cells assessed as early apoptotic cells at 2 ug/ml after 48 hrs by AnnexinV-FITC/propidium iodide staining based FACScan flow cytometry analysis relative to control; assay type: functional; summary of the method: as §5
L929 [18] = assay: Genotoxicity in mouse L929 cells assessed as induction of DNA damage at 10 ug/ml incubated for 1 hr by alkaline comet assay; assay type: toxicity, cell-based; conditions: l929, 1 h
Summary of the method: (§7)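 Alkaline comet assay in L929 seeded at 250000 cells/well and exposed for 1 h to 10 µg/mL; etoposide 0.5 µg/mL served as positive control and untreated cells as negative. Cells were embedded in low-melt agarose and lysed 1 h at 4 °C (2.5 M NaCl, 100 mM EDTA, 10 mM Tris, pH 10, 10% DMSO, 1% Triton X-100). DNA unwound 40 min at pH>13, electrophoresed 25 V/300 mA 20 min, neutralized, stained with ethidium bromide. Tail length, % tail DNA and tail moment scored; mean ± SEM.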

SK-OV-3 [19] = assay: Induction of apoptosis in human SKOV3 cells assessed as late apoptotic cells at 4 ug/ml after 48 hrs by AnnexinV-FITC/propidium iodide staining based FACScan flow cytometry analysis relative to control; assay type: functional; summary of the method: as §5
SK-OV-3 [20] = assay: Induction of apoptosis in human SKOV3 cells assessed as viable cells at 4 ug/ml after 48 hrs by AnnexinV-FITC/propidium iodide staining based FACScan flow cytometry analysis relative to control; assay type: functional; conditions: SK-OV-3, 48 h, read-out: Activity; summary of the method: as §5
L929 [21] = assay: Cytotoxicity against mouse L929 cells assessed as […] cell viability after 48 hrs by MTT assay; assay type: cell-based; conditions: L929, 48 h; summary of the method: as §1
PC-3 = assay: Cytotoxicity against human PC3 cells assessed as reduction in cell growth; assay type: functional, cell-based
MCF7 [22] = assay: Cytotoxicity against human MCF7 cells assessed as reduction in cell growth; assay type: functional, cell-based
A549 [23] = assay: Cytotoxicity against human A549 cells assessed as reduction in cell growth; assay type: functional, cell-based
HCT-116 = assay: Cytotoxicity against human HCT116 cells assessed as reduction in cell growth; assay type: functional, cell-based
B16 = assay: Cytotoxicity against mouse B16 cells assessed as reduction in cell growth; assay type: functional, cell-based
Erythrocyte = assay: Hemolytic activity in human erythrocytes at 1 to 5 ug/ml after 1 hr; assay type: ADME, cell-based; summary of the method: as §6
L929 [24] = assay: Genotoxicity in mouse L929 cells assessed as induction of DNA damage at 0.5 ug/ml incubated for 1 hr by alkaline comet assay; assay type: toxicity, cell-based; conditions: l929, 1 h; summary of the method: as §7

SMILES | IC50 (SK-OV-3 [1]) | IC50 (MCF7 [2]) | IC50 (A549 [3]) | also measured
COc1cc(C2(O)CSC(=S)N2Cc2ccc(Cl)cc2)cc(OC)c1OC (stereo not given) | 18.1 µM | 18.8 µM | 11.6 µM | –
COc1cc(C2(O)CSC(=S)N2Cc2ccccc2Cl)cc(OC)c1OC (stereo not given) | 12.1 µM | 12.3 µM | 14.6 µM | –
COc1cc(-c2csc(=S)n2Cc2ccccc2)cc(OC)c1OC | 17.5 µM | 13.9 µM | 12.1 µM | –
COc1cc(C2(O)CSC(=S)N2C)cc(OC)c1OC (stereo not given) | 13.4 µM | 26.1 µM | 10.2 µM | –
COc1cc(-c2csc(=S)n2Cc2ccccc2Cl)cc(OC)c1OC | 13.5 µM | 2.8 µM | 13.8 µM | Activity (MCF7 [4]): 14.74%; Activity (MCF7 [5]): 7.17%; Activity (MCF7 [6]): 78.02%; inhibition (Ovis aries [7]): Dose-dependent effect; IC50 [8]: 5.14 µg/mL; inhibition (Ovis aries [9]): Active; Activity (SK-OV-3 [10]): 12.57%; Activity (MCF7 [11]): 0.07%; Activity (SK-OV-3 [12]): 7.6%; Activity (SK-OV-3 [13]): 15.49%; viability at 2 µg/mL (SK-OV-3 [14]): 68.9%; Activity (SK-OV-3 [15]): 13.72%; hemolysis at 1 h, 10 ug/ml [16]: < 25%; Activity (SK-OV-3 [17]): 3.06%; Activity (L929 [18]): Non-Toxic; Activity (SK-OV-3 [19]): 19.81%; viability at 4 µg/mL (SK-OV-3 [20]): 58.9%; IC50 (L929 [21]): > 200 µg/mL
COc1ccc(-c2coc(=O)n2-c2cc(OC)c(OC)c(OC)c2)cc1N | – | – | – | IC50 (PC-3): 0.0011 to 0.0043 µM; IC50 (MCF7 [22]): 0.0011 to 0.0043 µM; IC50 (A549 [23]): 0.0011 to 0.0043 µM; IC50 (HCT-116): 0.0011 to 0.0043 µM; IC50 (B16): 0.0011 to 0.0043 µM
COc1cc(-c2csc(=S)n2Cc2ccc(F)cc2)cc(OC)c1OC | 18.6 µM | 10 µM | 15.8 µM | –
COc1cc(-c2csc(=S)n2Cc2ccc(Cl)cc2)cc(OC)c1OC | 18.1 µM | 5.9 µM | 6.7 µM | Activity (MCF7 [4]): 17.28%; Activity (MCF7 [5]): 22.43%; Activity (MCF7 [6]): 54.57%; inhibition (Ovis aries [7]): Dose-dependent effect; IC50 [8]: 9.97 µg/mL; Activity (SK-OV-3 [10]): 16.12%; Activity (MCF7 [11]): 5.72%; Activity (SK-OV-3 [12]): 6.2%; Activity (SK-OV-3 [13]): 13.55%; viability at 2 µg/mL (SK-OV-3 [14]): 64.1%; Activity (SK-OV-3 [15]): 19.9%; hemolysis at 1 h, 10 ug/ml [16]: < 25%; Activity (SK-OV-3 [17]): 6.2%; Activity (L929 [18]): Toxic; Activity (SK-OV-3 [19]): 15.49%; Activity (Erythrocyte): Non-Toxic; viability at 4 µg/mL (SK-OV-3 [20]): 64.1%; IC50 (L929 [21]): > 200 µg/mL
COc1cc(-c2csc(=S)n2C)cc(OC)c1OC | 23.4 µM | 27.7 µM | 17.5 µM | –
COc1cc(-c2csc(=S)n2-c2ccc(Cl)c(Cl)c2)cc(OC)c1OC | 17.9 µM | 9.6 µM | 12.1 µM | –
COc1cc(-c2csc(=S)n2-c2ccc(Cl)cc2)cc(OC)c1OC | 17.7 µM | 16.9 µM | 15.4 µM | –
COc1cc(C2(O)CSC(=S)N2Cc2ccc(F)cc2)cc(OC)c1OC (stereo not given) | 12.4 µM | 12 µM | 21.4 µM | –
COc1cc([C@@H]2c3cc4c(cc3[C@@H](O[C@@H]3O[C@@H]5CO[C@@H](C)O[C@H]5[C@H](O)[C@H]3O)[C@H]3COC(=O)[C@H]23)OCO4)cc(OC)c1O [ETOPOSIDE] | 9.2 µM | 5.7 µM | 6 µM | Activity (L929 [24]): Toxic
COc1cc(-n2c(-c3ccc(Cl)cc3)csc2=S)cc(OC)c1OC | – | > 100 µg/mL | – | –
COc1cc(C2(O)CSC(=S)N2Cc2ccccc2)cc(OC)c1OC (stereo not given) | 13.8 µM | 13.4 µM | 12.8 µM | –
COc1cc(-c2csc(=S)n2Cc2ccc(O)cc2)cc(OC)c1OC | 18.7 µM | 22 µM | 15.6 µM | –
